Experimental data: the EternaBench riboswitch data

Tested on: MS2 coat protein
Assay: apparent Kd, MS2 coat protein; higher = weaker binding; RNA-MaP array; FMN 200 µM where present
Summary of the method: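 Green signal from SNAP-549-labelled MS2 coat protein was normalised to red-channel RNA signal and to the median Fmax of control clusters. The protein was titrated from 0.7 or 1.5 nM, doubling to 3 µM, without and then with constant ligand, over designs transcribed by stalled E. coli RNA polymerase on Illumina sequencing-chip clusters, in 100 mM Tris-HCl pH 7.5, 80 mM KCl, 4 mM MgCl2, BSA, DTT, yeast tRNA and Tween-20. The apparent Kd is the median of filtered per-cluster binding-curve fits.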

[1] = designed as: OFF switch for flavin mononucleotide, no ligand
[2] = ligand present: flavin mononucleotide, designed as: OFF switch for flavin mononucleotide
[3] = designed as: ON switch for flavin mononucleotide, no ligand
[4] = ligand present: flavin mononucleotide, designed as: ON switch for flavin mononucleotide

| Sequence | apparent Kd [1] [nM] | apparent Kd [2] [nM] | apparent Kd [3] [nM] | apparent Kd [4] [nM] |
| --- | --- | --- | --- | --- |
| UACUUGUUAGGAUAUCUUACAUUUGCAUUAUAGCAACUAUUGGAGAAGGGACAUGAGGAUCACCCAUGUUUGGU | 39.9 | 48.2 |  |  |
| UAGAGCGCUUGAGGAUAUCGCUUUGUGAUGGUACUCAUGCUUGUUACAUGAGGAUCACCCAUGUGCGAGAAGGCAGGCCGUUAG | 59.3 | 12.6 |  |  |
| UAGCCACAAGGAUAUACAUGAGGAUCACCCAUGUUUCCAGGAUGCCCUCUCAUGGGUUGUAGAAGGUGUCGGCG | 15.8 | 17.9 |  |  |
| UAGCUUGACGCAGGAUAUCCAGGGCUGAGAUGAGGAGAAGGGCGCCAAACAUGAGGAUCACCCAUGUAUUAUGCAGGGUCCUCA | 336 | 315 |  |  |
| UAGGACUACGUAGGAUAUGUAGUAGAUUACUACAUGAGGAUCACCCAUGUAAGCAUGUGAUUAGGACAGAAGGACGUGGUAAAU |  |  | 24.8 | 8.91 |
| UAGGAGCAAGGAUAUACGAGGAUAUGGUAGUUUGUAGAGUGACAUGAGGAUCACCCAUGUAGAAGGUGCGUGUG | 123 | 99.7 |  |  |
| UAGGUGGAAGGAUAUACAUAUGGCCUAUGAGAUACUUCACGACAUGAGGAUCACCCAUGUAGAAGGUCUACCGU | 17.9 | 39.4 |  |  |
| UAGGUGUGAGGAUAUGGUAAAGAUAAAAUGAUGAAAGAACUCCAGAAGGCACAUGAGGAUCACCCAUGUAGAUG | 29.2 | 54.9 |  |  |
| UAUAAACAUGAGGAUCACCCAUGUAAUAAUAUGGGAGGAUAUCAGAUUUAAUUUAAUUUAUGAGAAGGCCUAAUAU |  |  | 627 | 43.1 |
| UAUAACCAAGGAUAUACAUGAGGAUCACCCAUGUAAUAUAGUAUAAUAUAUGUAAAAUGUAGAAGGUGGGAUGU | 32 | 34 |  |  |
| UAUAAGAACGAAGGAUAUGGUUACAUGAGGAUCACCCAUGUAUUAAUUUUGAUCUAUUUUUAUAACCAGAAGGUCGAGAGUAAA | 36.2 | 49.5 |  |  |
| UAUAUAAUAUUACACAUGAGGAUCACCCAUGUACAUGGGAUAGAGGAUAUACAAAUAUUAGUGGUGUAGAAGGUUAAUAUAUAU | 266 | 71 |  |  |
| UAUAUACAUGAGGAUCACCCAUGUCAGGAUAUGCGCCGAUUAUAUACAUAAGAUCGGUGCAGAAGGGACACUAA | 35.5 | 67.2 |  |  |
| UAUAUAUAGUAAGGAUAUGUAAUUCUUUUAUAAACAGAAGGUACUGACAUGAGGAUCACCCAUGUUUUAGUGUGGGCAUGUAGA | 66.3 | 81.9 |  |  |
| UAUAUAUAGUAAGGAUAUGUAUUCAUUUUAUAAACAGAAGGUACUGACAUGAGGAUCACCCAUGUUUUAGUGUGGGCAUGUAGA | 81.5 | 132 |  |  |
| UAUAUAUAGUAAGGAUAUGUAUUUAUGUUAUAAACAGAAGGUACUGACAUGAGGAUCACCCAUGUUUUAGUGUGGGCAUGUAGA | 87.9 | 122 |  |  |
| UAUAUAUAGUAAGGAUAUGUAUUUAUUUGAUAAACAGAAGGUACUGACAUGAGGAUCACCCAUGUUUUAGUGUGGGCAUGUAGA | 81.6 | 131 |  |  |
| UAUAUAUUCGUAGGAUAUCCGUUAAAACCAUGUGGAGAAGGACGAACAUGAGGAUCACCCAUGUAUCAUGGUGUAGACAAUUUU | 40.3 | 187 |  |  |
| UAUAUGUCAGGAUAUCGAUUGGAGCGGAAUUUAGCUUUGGUCGAGAAGGGACAUGAGGAUCACCCAUGUUCCUC | 30 | 142 |  |  |
| UAUAUGUCAGGAUAUUAAUUAAAAUGGAAUUUAGUUUUAAUUAAGAAGGGACAUGAGGAUCACCCAUGUUCCUC | 20.9 | 128 |  |  |
| UAUAUGUGAGGAUAUCAGGUGUGCUAGCGUACUGGUACAUCUGAGAAGGCACAUGAGGAUCACCCAUGUUUCUU | 26.3 | 88 |  |  |
| UAUCCACAUGAGGAUCACCCAUGUGAGGAUAUGAUACUAUGUACUUCGGUACAUAGUAUCAGAAGGCACAGGUC | 21.3 | 36.3 |  |  |
| UAUCGUGUUCGAGGAUAUGAAACUAGGCCGGGCACUGUAUACCCGCCUGUCUCAGAAGGCGGACAUGAGGAUCACCCAUGUAAA | 202 | 17.4 |  |  |
| UAUCUAUUUAUGGGAUUAGAAUAUGAGGAUAUCAUUUAUUUAUACAUGAGGAUCACCCAUGUUUCUGAGAAGGCAUAUUUAAUA |  |  | 20.3 | 6.73 |
| UAUGGUAAAGUCAGGAUAUACGUACAUAAUUCUAGGUAGAAGGGACAUGAGGAUCACCCAUGUAUGGUAGUGUU | 73 | 84 |  |  |
| UAUGGUUAAGUCAGGAUAUGCUCGUAGAAGUCUAUGCAGAAGGGACAUGAGGAUCACCCAUGUAUGGUCGUGUU | 94.3 | 177 |  |  |
| UAUGUUAGCACAGGAUAUUGUUAUUAUUUAAUUCAAGAAGGGUGUACAUGAGGAUCACCCAUGUUAUGGUUUUAUCUUUUACAA | 1280 | 457 |  |  |
| UAUUAACACGAAGGAUAUGGUUACAUGAGGAUCACCCAUGUAUGUAUAUUGAUCUAGAUUUUUGACCAGAAGGUCGUGAGUAAA | 23.9 | 38.2 |  |  |

| Sequence | apparent Kd [1] [nM] | apparent Kd [2] [nM] | apparent Kd [3] [nM] | apparent Kd [4] [nM] |
| --- | --- | --- | --- | --- |
| UAUUAGUAAGGAUAUCUCGUCAUGGACGUGAGUCCAUGACGAGAGAAGGUACAUGAGGAUCACCCAUGUUCAUU | 15.9 | 18.3 |  |  |
| UAUUUAAUCUCAGGAUAUAACAUUACAUACAAAUUAGAAGGGAGAACAUGAGGAUCACCCAUGUACAUGAGGAUCACCCAUGUU |  |  | 692 | 576 |
| UAUUUUAACUAAGGAUAUCUAUAAUAAUUUGAAACAUGAGGAUCACCCAUGUUCAUGGGUUUUUAAGAGAAGGUAGAUGAAUAA |  |  | 59.8 | 26.1 |
| UAUUUUUAUGUAAGGAUAUGGGUUUGGUUGCGGGCUUAGAAGGUACAUGAGGAUCACCCAUGUAUUUUGUGCAU | 32.8 | 35.3 |  |  |
| UCAACCAGCGCCGGUUGAACAUGAGGAUCACCCAUGUACUCCAGAAGGCCGCCCAAGAACGGAGUGGAGGAUAUGGAAGUUCUC |  |  | 75.7 | 39.9 |
| UCAAUUUUGCGAGGAUAUCGACCAUUCCUCUUUACAUGAGGAUCACCCAUGUUCUUUUUCUACAACGAGAAGGCGCUCAUAGUU | 55.5 | 67.1 |  |  |
| UCACGGAGCCUAGGAUAUACAUGAGGAUCACCCAUGUAUUGACGUUAGUGCUGGACUGAUUUGCUGUAGAAGGAGGUCACUGAG | 16.6 | 18.3 |  |  |
| UCAGGCUUCGAGAAGGACAUGAAUCGUAGCAUUGCUACGAUGAAAUAUACAUGAGGAUCACCCAUGUAGGAUAUCGGAGUCUGC | 5.35 | 6.13 |  |  |
| UCAGGCUUCGAGAAGGACAUGAGGAUCACCCAUGUGCGUGUGAAGCAGCCGUGAGGCUGCAUCAUGUAGGAUAUCGGAGUCUGU | 92.3 | 554 |  |  |
| UCAGGCUUCGAGAAGGACAUGAGGAUCACCCAUGUUAACAUGAAGCAGCCGUGAGGCUGCAUCAUGUAGGAUAUCGGAGUCUGC | 5.44 | 6.09 |  |  |
| UCAGGCUUCGAGAAGGACAUGAGGAUCACCCAUGUUAAUUUGAAGCAGCCGUGAGGCUGCAUCAUGUAGGAUAUCGGAGUCUGC | 6.17 | 10.2 |  |  |
| UCAUAAUAGAUCCUAUUUAUCUACAUGAGGAUCACCCAUGUGCAGGAUAUGCUAUAAUUUAAUAAGCAGAAGGGCAAUUUCAGA | 96.8 | 381 |  |  |
| UCAUGGUAGCAGGAUAUGCUUGUUUUUUUUUUUGCAGAAGGGCUUACAUGAGGAUCACCCAUGUGUUAGGUCUA | 25.2 | 30.8 |  |  |
| UCAUGUUAAGGAUAUACAUGAGGAUCACCCAUGUUUGUUCAAAAUCUUAGAUCCCAAUGUAGAAGGUGGCUGUA | 75.8 | 75.4 |  |  |
| UCAUUUAUCACAGGAUAUAUUAGUAUACAGUUGUUUGGCUCUUACAUAUUAAUAGAAGGGUGCAACAUGAGGAUCACCCAUGUA |  |  | 262 | 102 |
| UCAUUUAUUACAGGAUAUGUUAGUAUUCAGUUGUUUGGUUAUUACUUAUUUACAGAAGGGUAGAACAUGAGGAUCACCCAUGUA |  |  | 407 | 329 |
| UCAUUUCAGUAAGGAUAUUAAUUCAUGACGAUACAUGAGGAUCACCCAUGUUAAGAAGGUACUAAUACAAAUAAUGCAUUGUUC | 12.4 | 11.2 |  |  |
| UCAUUUCUGUAAGGAUAUUAAUUCAUGACGAUACAUGAGGAUCACCCAUGUUAAGAAGGUACAAAUACAAAUAAUGCAUUGUUC | 11.8 | 10.6 |  |  |
| UCCAAAUCGUAGAAGGGUGACAUGAGGAUCACCCAUGUGCAGCAACCGUGAACGGCCAUGCUGCCACAGGAUAUACGAUGGAGU |  |  | 14.1 | 29.8 |
| UCCACUGCUGAGAAGGGAUACGUCUGGUUCGCAUCAGGAUAUCGAUACAGUGCAGCAUGAGGACAUGAGGAUCACCCAUGUAUC |  |  | 11 | 8.98 |
| UCCAGGCGAGGAUAUACAAAGAUUUUUUCGUUUUGUCUCGAACAUGAGGAUCACCCAUGUAGAAGGUGCUGCUG | 57.5 | 52.9 |  |  |
| UCCCGUUGUCAGAAGGCUCCUCGGAACCCGAGGAGAGGAUAUGACACAUGAGGAUCACCCAUGUGCCCGGUCGUGACAAAGGUG | 13.4 | 146 |  |  |
| UCCCGUUGUCAGAAGGCUCCUCGUAACCCGAGGAGAGGAUAUGACACAUGAGGAUCACCCAUGUGCCCGGUCGUGACAAAGGUG | 11.7 | 158 |  |  |
| UCCCUAAGGCAGGCCGACCAUACAUGAGGAUCACCCAUGUCGAGAAGGUGCUCACGGGUGGGUGGCAAGGAUAUCGGGUCGGAU |  |  | 92.9 | 43.6 |
| UCCCUAGAAGUAAGGAUAUGUCGAUGGCCAAUUCGAUAGAAGGUACAUGAGGAUCACCCAUGUGACCUACUGGG | 15.7 | 23.7 |  |  |
| UCCGAACAUGAGGAUCACCCAUGUCUAAUACGUCAAGGAUAUGGGCGCGGAGAACCGCAACCAGAAGGUGAGAAAU |  |  | 507 | 89.4 |
| UCCGCUCGAGGAUAUACAUGAGGAUCACCCAUGUUUCCCUGUUGUUUGGCCUUAGGAUGUAGAAGGCGACGUUA | 17.7 | 17.8 |  |  |
